The values below come from publication PMC5161706 (Clinical cancer research : an official journal of the …, 2016).

The subject of series [1] is phosphorylation of p70S6K (Thr389). Briefly: Immunoblot for phospho- and total p70S6K in K7M2 cells. In kind it is cell-based, murine. As to conditions: concentrations as low as 0.1μM, 4 hours, immunoblot (Fig 3A).
The test system is the same in series [2]. Briefly: Immunoblot for phospho- and total p70S6K in MG63.3 cells. In kind it is cell-based, human. The settings on record: concentrations as low as 0.1μM, 4 hours, immunoblot (Fig 3A). In general terms: In western blotting, separated proteins are transferred to a membrane and probed.
Series [3] can be described thus: Single rapamycin dose pharmacokinetic study, whole blood levels. In kind it is in vivo, mice. Summed up:
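Naive female athymic nude mice, 8-10 weeks old, received a single 5mg/kg IP dose (n=3 per condition). Whole blood was sampled at 0, 1, 2, 6, 24 and 48 h and quantified by validated LC/MS/MS. Parameters were derived noncompartmentally: Cmax and trough read directly from the data, AUC by the log-linear trapezoidal method.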

Series [4] concerns K7M2 cells. Briefly: In vitro ds-SL-mCherry reporter expression. In kind it is cell-based, murine. The settings on record: 1μM rapamycin, 5 days in culture (Fig 4A).
Series [5] concerns MG63.3 cells. Briefly: In vitro ds-SL-mCherry reporter expression. In kind it is cell-based, human. As to conditions: 1μM rapamycin, 5 days in culture (Fig 4B).
Series [6] deals with K7M2 cells. Briefly: Ex vivo lung culture metastatic outgrowth, K7M2. In kind it is cell-based, murine. Summed up: (§1)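 Tumor cells were tail-vein injected, and lung sections were then cultured ex vivo. K7M2 cells were grown in female BALB/c mice and MG63.3 in female SCID-beige mice, 8-10 weeks old. Culture media held a final 0.1uM or 1uM rapamycin, or volume-matched DMSO, refreshed every 2 days. Eight sections were imaged per condition. Burden was total GFP+ area per section normalised to day 0.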

In series [7] the test system is MG63.3 cells. Briefly: Ex vivo lung culture metastatic outgrowth, MG63.3. In kind it is cell-based, human. Summed up: as §1
In series [8] the test system is K7M2 cells. Briefly: Spontaneous. The settings on record: orthotopically injected K7M2 cells, 5mg/kg daily IP (Fig 6C). In kind it is in vivo, murine. Summed up:
(§2)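 Cells were injected para-osseously into the proximal tibia: K7M2 into female BALB/c mice, human lines into female SCID-beige mice, 8-10 weeks old; MNNG at 1x10^6 cells. Mice received 5mg/kg IP rapamycin or vehicle daily, 5 days/week. Tumours were measured every 3-4 days and limbs amputated at 1.5-1.7 cm3. Survival ran from amputation, with metastasis confirmed at necropsy; Kaplan-Meier analysis, Gehan-Breslow-Wilcoxon test.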

Series [9] relates to MG63.3 cells. Briefly: Spontaneous. In kind it is in vivo, human. The settings on record: orthotopically injected MG63.3 cells, 5mg/kg daily IP (Fig 6D). In short, it runs like this:
as §2

In another series the test system is MNNG cells. Briefly: Spontaneous. In kind it is in vivo, human. The settings on record: orthotopically injected MNNG cells, 5mg/kg daily IP (Fig 6E). Summed up: as §2

`CO[C@H]1C[C@@H]2CC[C@@H](C)[C@@](O)(O2)C(=O)C(=O)N2CCCC[C@H]2C(=O)O[C@H]([C@H](C)C[C@@H]2CC[C@@H](O)[C@H](OC)C2)CC(=O)[C@H](C)/C=C(\C)[C@@H](O)[C@@H](OC)C(=O)[C@H](C)C[C@H](C)/C=C/C=C/C=C/1C` [rapamycin]: the “inhibition of phosphorylation of p70S6K” value in [1] and in series [2] was “effectively inhibited phosphorylation of p70S6K” in each case. Moreover, the AUC/dose equivalent value in [3] (mice, 5mg/kg IP, noncompartmental methods, predicted sufficient to inhibit p70S6K phosphorylation and exert anti-metastatic activities) is 3,555 [ng*hr/ml]/[mg/kg]. In series [3] (naïve mice, single IP dose of 5mg/kg, for 24hrs (Fig 3C)), the “whole blood concentration maintained” value is “above 0.1 μM”. For the same compound, the “effect on ds-SL-mCherry reporter expression in vitro” value with K7M2 cells [4] and in the series with MG63.3 cells [5] was “no effect on reporter expression” each time. The “metastatic outgrowth in ex vivo lung culture” value is “robustly inhibited metastatic outgrowth” in the series with K7M2 cells [6] (K7M2, 0.1μM rapamycin (Fig 5B, 5C)); “robustly inhibited metastatic outgrowth” in the series on K7M2 cells [6] (K7M2, 1μM rapamycin (Fig 5B, 5C)); “robustly inhibited metastatic outgrowth” in the series on MG63.3 cells [7] (MG63.3, 0.1μM rapamycin (Fig 5D, 5E)); “robustly inhibited metastatic outgrowth” in the series with MG63.3 cells [7] (MG63.3, 1μM rapamycin (Fig 5D, 5E)). Moreover, the “survival of mice from time of limb amputation” value in the series with K7M2 cells [8], with MG63.3 cells [9] and in the series on MNNG cells was “significantly prolonged survival” in each case.
